The source made the active and inactive calls. No cut-off for these calls is given here.
Columns and labels:
[1] = target: T1, Phospholipase D1 (Mus musculus) (UniProt Q9Z280); assay: In vivo inhibition of PLD1 in male C57BL/6 mouse allografted with mouse Lewis lung carcinoma cell line assessed as increase in IL-17+ th17 cell population at 10 mg/kg, po by immunofluorescence analysis; assay type: functional, organism-based
T1 sequence (whole entry): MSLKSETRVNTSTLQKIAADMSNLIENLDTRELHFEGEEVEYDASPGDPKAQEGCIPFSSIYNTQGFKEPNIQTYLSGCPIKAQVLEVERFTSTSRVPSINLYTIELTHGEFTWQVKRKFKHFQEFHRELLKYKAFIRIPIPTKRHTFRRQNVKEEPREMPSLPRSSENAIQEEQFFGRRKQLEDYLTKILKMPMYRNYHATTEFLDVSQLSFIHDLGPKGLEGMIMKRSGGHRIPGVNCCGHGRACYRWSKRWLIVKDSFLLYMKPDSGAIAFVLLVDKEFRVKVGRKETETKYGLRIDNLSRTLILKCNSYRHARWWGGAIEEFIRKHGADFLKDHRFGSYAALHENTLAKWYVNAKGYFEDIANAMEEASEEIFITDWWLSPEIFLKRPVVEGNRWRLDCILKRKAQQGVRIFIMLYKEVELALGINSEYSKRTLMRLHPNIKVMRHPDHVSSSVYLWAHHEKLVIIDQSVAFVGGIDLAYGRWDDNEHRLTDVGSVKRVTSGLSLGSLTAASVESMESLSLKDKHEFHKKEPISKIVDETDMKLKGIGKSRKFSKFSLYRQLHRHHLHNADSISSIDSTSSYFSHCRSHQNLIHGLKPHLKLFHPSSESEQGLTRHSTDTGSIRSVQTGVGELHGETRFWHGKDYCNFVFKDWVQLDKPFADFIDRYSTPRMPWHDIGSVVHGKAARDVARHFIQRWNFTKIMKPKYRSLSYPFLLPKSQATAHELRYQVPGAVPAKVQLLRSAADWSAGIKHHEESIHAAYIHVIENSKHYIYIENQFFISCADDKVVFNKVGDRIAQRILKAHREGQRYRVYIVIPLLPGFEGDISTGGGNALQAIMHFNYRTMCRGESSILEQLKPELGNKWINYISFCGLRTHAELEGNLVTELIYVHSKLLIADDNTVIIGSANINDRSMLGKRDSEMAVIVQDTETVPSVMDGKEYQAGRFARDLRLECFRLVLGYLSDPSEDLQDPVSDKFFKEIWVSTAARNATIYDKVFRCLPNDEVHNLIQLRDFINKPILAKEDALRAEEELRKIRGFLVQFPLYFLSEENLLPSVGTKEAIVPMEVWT
In short: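 Same LLC syngeneic C57BL/6 model, 10 mg/kg PO every other day for 3 weeks. Tumor tissues were stained by immunofluorescence for CD80+ and CD163+ cells, CD8+ T cells, and CD4+/IL-17+ and Treg populations. Nuclei were counterstained with 1 μM Hoechst 33342 and imaged by confocal microscopy.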

[2] = target: T2, Phospholipase D1 (Homo sapiens) (UniProt Q13393); assay: Binding affinity to PLD1 in human A549 cells assessed as protection against pronase E-mediated proteolysis at 2 to 20 uM incubated for 1 hr by DARTS assay; assay type: cell-based; details: dose 2-20 µM
T2 sequence (whole entry): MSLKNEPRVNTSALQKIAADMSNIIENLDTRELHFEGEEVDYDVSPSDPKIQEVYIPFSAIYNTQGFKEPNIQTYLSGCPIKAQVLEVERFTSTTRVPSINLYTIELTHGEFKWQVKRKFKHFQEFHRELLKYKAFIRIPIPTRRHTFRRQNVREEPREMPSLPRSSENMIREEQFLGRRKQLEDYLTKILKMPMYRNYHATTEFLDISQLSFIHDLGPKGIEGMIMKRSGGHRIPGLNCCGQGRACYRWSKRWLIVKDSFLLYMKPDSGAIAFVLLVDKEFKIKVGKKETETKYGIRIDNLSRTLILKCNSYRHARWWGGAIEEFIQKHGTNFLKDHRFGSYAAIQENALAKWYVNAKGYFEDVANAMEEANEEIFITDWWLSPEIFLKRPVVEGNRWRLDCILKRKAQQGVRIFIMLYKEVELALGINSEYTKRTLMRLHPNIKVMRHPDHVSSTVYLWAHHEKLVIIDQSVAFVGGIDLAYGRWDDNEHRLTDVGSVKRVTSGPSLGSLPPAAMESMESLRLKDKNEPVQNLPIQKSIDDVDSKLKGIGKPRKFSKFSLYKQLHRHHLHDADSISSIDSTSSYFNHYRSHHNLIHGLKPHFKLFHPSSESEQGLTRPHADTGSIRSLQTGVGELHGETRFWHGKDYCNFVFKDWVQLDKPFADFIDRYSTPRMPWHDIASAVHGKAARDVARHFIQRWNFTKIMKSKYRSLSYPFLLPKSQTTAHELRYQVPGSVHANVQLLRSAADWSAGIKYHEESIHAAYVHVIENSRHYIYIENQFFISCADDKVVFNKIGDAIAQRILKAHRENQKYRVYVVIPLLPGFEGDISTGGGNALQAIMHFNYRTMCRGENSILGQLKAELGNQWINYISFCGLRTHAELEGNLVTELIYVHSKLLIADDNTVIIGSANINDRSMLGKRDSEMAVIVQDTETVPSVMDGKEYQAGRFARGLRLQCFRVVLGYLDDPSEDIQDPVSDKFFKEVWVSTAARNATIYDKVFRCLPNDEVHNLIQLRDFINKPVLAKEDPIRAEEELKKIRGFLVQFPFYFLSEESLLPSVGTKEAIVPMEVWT
In short: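 A549 lysates made in buffer with protease and phosphatase inhibitors. Lysates were incubated with compound for 1 h at room temperature, then digested with Pronase for 10 min at RT. Digestion was quenched in SDS loading buffer by boiling 5 min. PLD1 and β-tubulin were detected by immunoblot.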

[3] = tested on: A549; assay: Downregulation of CD24 expression in human A549 cells by flow cytometry analysis; assay type: functional, cell-based
In short: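 A549 cells treated with compound. Surface "don't eat-me" and "eat-me" markers measured by flow cytometry.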

[4] = tested on: HCT-116; assay: Residual PLD activity in human HCT-116 cells at 10 uM measured after 1 hr by amplex red phospholipase D assay as % of control
[5] = tested on: A549; assay: Induction of apoptosis in human A549 cells assessed as increase in caspase-3 activity measured up to 48 hrs in presence of gemcitabine […]; assay type: functional, cell-based
In short: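 A549 cells given compound, gemcitabine, or both. Apoptosis assessed by PI staining, annexin V flow cytometry, cleaved PARP immunoblot, and caspase-3 activity. For caspase-3: drugs at 10 μM for 48 h, then 1 μM NucView 488 substrate for 30 min, with 1 μM Hoechst 33342, read by plate fluorescence.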

[6] = Toxicity in male C57BL/6 mouse assessed as effect on body weight at 10 mg/kg, po measured every other day for 3 weeks; assay type: organism-based; details: in vivo, 504 h
[7] = target: T1, Phospholipase D1 (Mus musculus); assay: In vivo inhibition of PLD1 in male C57BL/6 mouse allografted with mouse Lewis lung carcinoma cell line assessed as reduction in CD24 expression at 10 mg/kg, po by immunofluorescence analysis; assay type: functional, organism-based

For O=C(CCc1c[nH]c2ccccc12)Nc1cc(C(F)(F)F)cc(C(F)(F)F)c1, the inhibition [1] was “Active”, the Activity [2] was “Active” and the Activity [3] was “Active”. For the same compound, the level, % of control [4] was 26.6%, the Activity [5] was “Active” and the Activity [6] was “Non-toxic”. For the same compound, the inhibition [7] was “Active”.

From ChEMBL document CHEMBL6134796, “Development and Evaluation of Indole-Based Phospholipase D Inhibitors for Lung Cancer Immunotherapy” (J Med Chem, 2025)
